Sampled rows, rich in hits. Any-hit rate of the full collection: about 3%.
MPTP block: blocks calcium-induced mitochondrial swelling. actives 1.4% (n = 360,000). isolated mouse mitochondria, Ca2+ swelling absorbance, 30 min. inhibition, % at 10 µM;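 active = inhibition of 50% or more, scaled per plate between neutral and stimulator controls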;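 note: 0% = DMSO wells given calcium and 100% = 1 mM EGTA wells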
MIN6 prolif: MIN6 beta-cell proliferation induction; actives 0.29% (n = 330,000); proliferation, % at 10 µM; MIN6 cells proliferation, ATPlite luminescence, 48 h; cells starved in 0.2% serum; 100% = growth in 10% serum;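 active = compounds whose signal lies at least 3.5 SD above the mean of all wells on their plate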;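 note: 0% = DMSO-treated cells in low-serum medium and 100% = 10% serum control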
Apaf-1 inh: blocks human Apaf-1 apoptosome activity; O14727; reconstituted apoptosome caspase-3 activity, DEVD-Rh110 fluorescence; inhibition, % at 20 µM; actives 0.71% (n = 330,000); AID 489030; active = inhibition of at least 40% at 20 µM;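 note: plate controls were DMSO wells for no effect and DEVD-CHO caspase inhibitor wells for full effect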
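Assay system: Apoptosome proteins | Medium: pH 7.5 Hepes buffer with CHAPS, BSA, DTT | Also added: Cytochrome c and DEVD-Rh110 substrate | Times: 30 min plus 50 min, RT | Detection: Rhodamine 110 fluorescence at Ex 480/Em 540 nm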
Granule exo inh: lytic granule exocytosis inhibition; TALL-104 LAMP-1 surface exposure, flow cytometry; cells stimulated with thapsigargin and PMA; inhibition, % at 10 µM; actives 0.66% (n = 360,000);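 active = inhibition above about 55%, limit read from the data; inconclusive = no clear call, values can overlap the other calls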
hiPSC survival: enhancers of human iPSC single-cell survival; survival enhancement, % at 20 µM; hiPSC single-cell survival, ATPlite luminescence; 100% = ROCK inhibitor wells, 0% = DMSO; actives 0.044% (n = 360,000); AID 602274; in the data active = survival enhancement above about 18%;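 note: cells exposed to compounds for 16 hours before the ATP read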
UBC13 inh: blocks human UBC13 polyubiquitin chain formation | TR-FRET | inhibition, % at 20 µM | actives 0.47% (n = 330,000) | AID 485273; in the data active = inhibition above about 45%, passing the limit was not always enough; inconclusive = no clear call, values can overlap the other calls
Casp3 counter: counter-screen for UBC13 inhibitors: human caspase-3 inhibition. Recombinant caspase-3, Caspase-Glo 3/7 luminescence, 60 min. shares compounds with UBC13 inh. AID 488856. inhibition, % at 20 µM. actives 4% (n = 1,400);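 active = mean inhibition across replicates above about 26%, limit read from the data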;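 note: plate controls were DMSO with caspase-3 for no effect and DMSO wells lacking enzyme for full effect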
UBC13 confirm: confirmation of human UBC13 polyubiquitin inhibitors; shares compounds with UBC13 inh; UBC13 polyubiquitination, TR-FRET, biochemical; inhibition, % at 10 µM; actives 68% (n = 1,400); AID 488859; in the data active = inhibition above about 45%; inconclusive = no clear call, values can overlap the other calls
* marks the source's active call; other numbers are inactive results; ? = inconclusive; . = no result given.

SMILES | MPTP block | MIN6 prolif | Apaf-1 inh | Granule exo inh | hiPSC survival | UBC13 inh | Casp3 counter | UBC13 confirm
O=C(N[C@@H](Cc1ccccc1)C(=O)OCc1ccccc1)c1nc[nH]c1C(=O)N1CCNCC1 | 0.1 | -1.6 | 2.1 | 1.7 | 3.1 | 14.8 | . | .
COc1cccc2sc(N(CCCN(C)C)C(=O)c3ccc(S(=O)(=O)N4CCc5ccccc5C4)cc3)nc12 | -0.2 | -7.3 | 36.9 | 26.6 | 0.0 | 63.9* | -3.5 | 99.3*
CCN1CCN(CCCNC(=O)c2ccc(/C=C3/Sc4ccccc4N(Cc4ccccc4F)C3=O)cc2)CC1 | -2.9 | -5.9 | 33.2 | 69.8* | -0.2 | 46.5* | -0.4 | 53.9*
O=C1c2cccc3cccc(c23)C(=O)N1CCN1CCN(CC(O)COc2ccccc2)CC1 (configuration not stated) | -0.1 | 0.0 | 5.9 | 0.6 | 6.3 | 53.8* | -0.1 | 15.6
O=c1cc(CN(Cc2ccccc2)Cc2ccccc2)c2ccccc2o1 | 0.0 | . | . | -2.8 | -1.6 | . | . | .
CCCn1c(NC(=O)c2ccc(C)cc2)nc2ccccc21 | 2.0 | -4.1 | 24.7 | 1.0 | -3.1 | 14.0 | . | .
Cc1cccc(N(C(=O)c2snc(C(N)=O)c2N)C(C(=O)NC2CCCC2)c2ccco2)c1 (configuration not stated) | 0.0 | 0.0 | 11.8 | -7.9 | -0.4 | 79.1* | 2.9 | 75.5*
CC(=O)c1ccc(OCCCC(=O)NNC(=O)c2ccccn2)cc1 | -1.9 | -4.5 | -4.1 | -11.0 | -3.7 | 76.1* | -2.7 | 65.8*
Cc1ccccc1NC(=O)CSc1nnc(-c2ccco2)c(-c2ccco2)n1 | -0.4 | -0.4 | 32.3 | -4.9 | -1.4 | -6.0 | . | .
CCn1nc(C)cc1C(=O)Sc1ccc(C)cc1 | -1.3 | -1.2 | -1.6 | -5.3 | -0.8 | -0.2 | . | .
O=C(C[C@H]1C(=O)N(CCc2ccccc2)C[C@@H]1Cc1ccccc1)Nc1ccccc1 | 0.2 | -7.2 | 15.3 | -1.7 | 0.7 | 6.2 | . | .
CN(C)CCCN(C(=O)c1ccc2ccccc2c1)c1nc2cc3c(cc2s1)OCO3 | 0.1 | -6.1 | 20.1 | 29.8 | -0.5 | 31.6 | . | .
O=C1Nc2cc(C(=O)NCCCN3CCOCC3)ccc2S/C1=C/c1cccc(Cl)c1 | 1.8 | -4.6 | 13.5 | 48.7 | -0.3 | 56.7* | 8.9 | 72.2*
O=C(CSc1ccc(F)cc1)NC12CC3CC(CC(C3)C1)C2 | 1.0 | -2.0 | 9.2 | 2.1 | -0.4 | -6.6 | . | .
O=C(COC(=O)CCCCCN=C1NS(=O)(=O)c2ccccc21)Nc1ccc(Cl)c(Cl)c1 | 8.8 | 1.1 | -0.3 | 1.1 | 0.1 | 49.3* | -5.5 | 38.6
Cc1cccc(C)c1OC(=O)c1ccccc1 | -1.1 | . | . | -3.0 | -1.1 | . | . | .
O=C(Nc1ccc(Oc2ccccc2)cc1)c1csc(COCCO)n1 | 14.0 | . | . | -6.3 | -2.0 | . | . | .
CCN(CC)CCOC(=O)c1ccc(NC(=O)c2cn(-c3ccccc3)nc2-c2cccs2)cc1 | 6.5 | -5.4 | 32.0 | 90.2* | -2.4 | 96.4* | -4.2 | 111.4*
CCOC(=O)c1c(CN2CCN(c3ccccc3)CC2)oc2ccc(O)cc12 | 0.6 | -3.1 | 8.9 | -0.7 | 2.0 | 91.4* | -2.8 | 82.8*
COc1ccc(CN(Cc2ccccn2)C(=O)CN2C(=O)COc3ccccc32)cc1 | -1.2 | -0.5 | -15.8 | 7.4 | -2.4 | -1.5 | . | .
CN1CCN(C(=O)CCN2C(=O)/C(=C\c3ccc(F)cc3)SC2=S)CC1 | 0.0 | -4.6 | 12.4 | 5.7 | -3.0 | -11.3 | . | .
COc1ccc(NC(=O)CSc2nc3ccsc3c(=O)n2CCCCCC(=O)O)cc1 | 0.0 | -0.7 | 3.4 | 3.4 | 0.6 | 61.6* | 0.4 | 78.6*
CCNc1c2c3c(cccc3n(C)c1=O)C(=O)c1ccccc1-2 | . | 2.1 | 9.7 | . | . | -309.6 | . | .
CCOC(=O)c1c(NC(=O)COc2ccccc2C#N)sc2c1CC(C)(C)NC2(C)C | -0.4 | -6.7 | 6.7 | 56.6* | -0.5 | 75.6* | -2.6 | 104.6*
Cc1cccc(N(C(=O)c2snc(C(N)=O)c2N)C(C(=O)NCC2CCCO2)c2cccs2)c1 (configuration not stated) | -2.3 | 1.2 | 12.9 | 5.3 | 0.1 | 62.1* | 1.2 | 71.1*
SMILES | MPTP block | MIN6 prolif | Apaf-1 inh | Granule exo inh | hiPSC survival | UBC13 inh | Casp3 counter | UBC13 confirm
O=C(CSc1ccccc1)Nc1ccc2c(c1)C(=O)NC2=O | -0.2 | -0.9 | 8.6 | -2.3 | 0.6 | 0.0 | . | .
COc1cccc(-c2c(-c3cc(OC)cc(OC)c3)n(C)c3ccc(-c4ccc(OC)nc4)cc23)c1 | 2.5 | -7.1 | 4.5 | -2.4 | 2.8 | 46.4* | 3.0 | ?
Cc1cc(-c2ccc(C)c(S(=O)(=O)NCCCN3CCN(c4ccccc4)CC3)c2)on1 | 3.2 | -5.3 | 3.4 | 7.2 | 0.1 | 16.7 | . | .
Cc1nc(-c2ccccc2)sc1C(=O)NN | 0.0 | -2.6 | -5.1 | 1.3 | -1.8 | 5.0 | . | .
COc1cc(/C=N/NC(=O)c2sc(N)c(C#N)c2C)ccc1O | 5.0 | 0.9 | -2.9 | -1.9 | -1.0 | 51.2* | -1.7 | 55.5*
C#CCOCCOCCOCCNc1nc(N2CCN(C(=O)CCCCCCCCCCNC(=O)[C@H](CCCCN)n3cc(C[C@@H](C)CC)nn3)CC2)nc(N2CCN(C(=O)CCCCCCCCCCNC(=O)[C@H](CCCN=C(N)N)n3cc(C[C@@H](C)CC)nn3)CC2)n1 | -4.1 | -7.8 | 54.9* | -1.5 | -4.6 | 125.0* | -0.7 | 124.6*
COc1ccccc1NC(=O)COC(=O)/C=C/c1ccc(OC)c(OC)c1 | -2.0 | 3.4 | 0.2 | -4.1 | -1.4 | 24.8 | . | .
COc1cc(OC)cc(C(=O)N2CCCC(c3nc(-c4ccc(C)o4)no3)C2)c1 (configuration not stated) | -2.8 | -1.8 | 16.8 | 13.5 | -0.5 | -10.0 | . | .
C=CCn1c(SCc2ccc(Cl)cc2)nc2cc(C(=O)N3CCC(C(N)=O)CC3)ccc2c1=O | -0.8 | -3.0 | 6.3 | -0.5 | -3.0 | 57.4* | -1.0 | 47.6*

Bioassay records: PubChem BioAssay, several laboratories
